# PG9 binder: PG9 antibody binding by small molecule | inhibition, % at 6.7 µM | TR-FRET gp120-PG9 antibody binding | 0.43% of 360,000 active; in the data active = inhibition above about 8.5%
# NR2E3 ag-1: agonists of human NR2E3 nuclear receptor. inhibition of corepressor binding, % at 3.98 µM. 0.35% of 360,000 active. CHO-S Gal4-NCOR/VP16-NR2E3 two-hybrid, luciferase. AID 602229;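 active = inhibition above the mean of all tested compounds plus 3 SD, cut at about 70% in these data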;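 also: 0% = DMSO with NR2E3 transfected cells and 100% = cells lacking NR2E3 construct; higher means lower luciferase signal from less NR2E3 corepressor binding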
# NR2E3 ag-2: agonists of human nuclear receptor NR2E3; GST-NR2E3/biotin-RetCOR TR-FRET, 1536-well; inhibition of corepressor binding, % at 4.78 µM; 0.12% of 320,000 active; AID 2300;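 active = percent inhibition above the cutoff of mean plus 3 SD of all tested compounds, set per screening campaign, cut at about 20% in these data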;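 also: 0% = DMSO wells and 100% = biotin wells as full block of FRET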
#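 Material: NR2E3–RetCOR corepressor complex | Quantity: 1.35 nM GST-tagged NR2E3 final | Schedule: 5 h at 4 °C | Replication: Singlicate compound wells | Reagent: RetCOR corepressor, biotinylated, 7 nM | Controls: Biotin wells as high control, 0.6% DMSO wells as low control | Signal: TR-FRET, Eu(K)-anti-GST donor, streptavidin-D2 acceptor, ex 340, em 617/671 nm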
# GalR3 antagonist: human GalR3 antagonism. O60755. inhibition, % at 3 µM. 0.44% of 360,000 active. AID 651719. HEK293 GalR3-CNG cAMP membrane potential fluorescence; galR3 body fused to GalR1 C-terminus;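 active = inhibition above the screen-wide average plus 3 SD, cut at about 13% in these data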;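 also: forskolin and galanin both at EC90 stimulate the cells; cAMP rise reported by CNG channel membrane potential dye signal; 0% = forskolin plus galanin with DMSO and 100% = forskolin alone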
# Rev-erbA mod: modulators of human Rev-erb alpha DNA binding; P20393; Rev-erbα–FITC-DNA binding, fluorescence polarization, 90 min; activity, % at 10 µM; 0.79% of 370,000 active;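 active = activity above about 14%, limit read from the data; passing the limit was not always enough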;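 also: 0% = DMSO wells with 35 nM protein and 100% = DMSO wells with 750 nM protein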
# Target sequence (P20393 whole entry, looked up): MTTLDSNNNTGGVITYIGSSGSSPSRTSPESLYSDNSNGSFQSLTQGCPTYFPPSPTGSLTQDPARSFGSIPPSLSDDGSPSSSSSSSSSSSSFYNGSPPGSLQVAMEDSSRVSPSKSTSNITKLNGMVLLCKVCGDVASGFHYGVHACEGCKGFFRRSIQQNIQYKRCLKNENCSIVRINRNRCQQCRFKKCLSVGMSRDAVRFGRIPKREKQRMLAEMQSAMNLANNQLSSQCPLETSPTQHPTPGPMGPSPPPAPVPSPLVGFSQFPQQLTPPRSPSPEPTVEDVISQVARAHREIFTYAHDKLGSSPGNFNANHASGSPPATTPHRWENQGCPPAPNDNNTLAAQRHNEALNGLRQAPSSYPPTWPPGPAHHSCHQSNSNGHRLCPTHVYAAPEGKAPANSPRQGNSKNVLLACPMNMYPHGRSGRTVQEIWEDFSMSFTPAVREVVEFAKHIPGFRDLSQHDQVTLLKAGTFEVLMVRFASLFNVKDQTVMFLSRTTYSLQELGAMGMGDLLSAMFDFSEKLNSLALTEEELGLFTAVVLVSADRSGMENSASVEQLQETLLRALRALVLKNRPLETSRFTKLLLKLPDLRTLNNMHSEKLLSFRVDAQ
# GalR3 antag conf: confirmation of human galanin receptor 3 antagonists; shares compounds with GalR3 antagonist; HEK293 GalR3 CNG cAMP biosensor, membrane potential fluorescence; galR3 fused to GalR1 carboxy tail; challenged with forskolin and galanin at EC90; inhibition, % at 3 µM; 59% of 1,600 active; AID 652245;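 active = inhibition above the primary screen's cutoff, the mean inhibition of all screened compounds plus 3 SD, cut at about 13% in these data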;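 also: 0% = forskolin plus galanin and 100% = forskolin alone with DMSO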
# HEK-CNG parental: acts as nonspecific agonist in parental HEK-CNG cells; 10% of 1,600 active; activation, % at 3 µM; HEK293-CNG parental cells, cAMP membrane potential fluorescence; normalised: DMSO wells 0%, forskolin wells 100%; shares compounds with GalR3 antagonist; in the data active = activation above about 1.3%
# An asterisk follows results filed as active; . = no result given. Sampled rows, rich in hits. Any-hit rate of the full collection: about 1.8%.
SMILES,PG9 binder,NR2E3 ag-1,NR2E3 ag-2,GalR3 antagonist,Rev-erbA mod,GalR3 antag conf,HEK-CNG parental
COc1cc2c(cc1OC)-c1cc(Nc3ccc(N(C)C)cc3)nc(=O)n1CC2,-17,-19,-10,36*,-29,55*,0
CCc1nc2ccc(C(=O)Nc3ccc4c(c3)OCC(=O)N4)cn2c1N(CC)Cc1cccc(Br)c1,1,18,.,6,4,.,.
O=C(O)/C=C/C(=O)c1ccc2c(c1)CCc1ccccc1-2,0,-100,3,25*,-2,16*,1
O=C(COc1ccc2ccccc2c1Br)Nc1ccncc1,1,-18,3,61*,0,60*,0
Cc1ccc(-n2nc(C)c(/C=N/n3c(C)n[nH]c3=S)c2Cl)cc1,0,-9,-2,.,-2,11,1
COc1ccc(-c2cc(C(F)(F)F)nc(S(C)(=O)=O)n2)cc1,-4,-6,0,32*,-1,13*,1
CC(C)[C@H](NC(=O)c1ccccc1Cl)C(=O)Nc1nc(-c2ccccn2)cs1,2,17,3,2,-5,.,.
Cn1c(=O)c(=O)n(C)c2cc(S(=O)(=O)N3CCN(Cc4ccc5c(c4)OCO5)CC3)ccc21,.,.,.,.,-6,.,.
COc1ccccc1NS(=O)(=O)c1ccc(N/N=C(\C)C(C)C)c([N+](=O)[O-])c1,-3,.,-6,33*,3,13*,-2
O=S1(=O)C=CCN1Cc1cn(Cc2ccc(F)cc2)nn1,.,.,.,.,1,.,.
CC(C)(C)C(=O)NC(=S)NNC(=O)c1ccc(Cl)cc1Cl,3,18,0,16*,-11,13*,0
COc1ccc(CC2(CO)CCN(Cc3cnn(-c4ccc(F)cc4)c3)CC2)cc1,1,-6,6,17*,-8,5,1.5*
COCCn1c(=O)[nH]c(=O)c2c1nc(-c1cc(Br)c3c(c1)OCO3)n2Cc1ccccc1,0,-25,0,15*,2,16*,0
CCO[C@@H]1OC(C(N)=O)=C[C@H](c2ccc(C(F)(F)F)cc2)[C@H]1CCCO,1,-2,1,16*,-2,5,0
Cn1nnnc1Sc1ncnc2scc(-c3ccc(F)cc3)c12,2,37,1,0,-1,.,.
COC(=O)[C@]12CCCCC=C1N(Cc1ccc(OC)cc1)C(=O)[C@@H]2CC(=O)NCCC(C)C,.,.,.,.,-2,.,.
Cc1cc(C)cc(C(=O)OCCCN(C)C2CN(Cc3cn(Cc4ccccc4F)nn3)S(=O)(=O)C2)c1 (stereo unspecified),.,.,.,.,-1,.,.
CCOC(=O)COc1cccc2c(=O)n(CC(=O)NCc3ccc(F)cc3)ccc12,6,-7,0,15*,8,22*,1
CC(NC(=O)c1cc(COc2ccccc2)on1)c1nccs1 (stereo unspecified),0,-129,-5,-3,-4,.,.
O=C(Cn1nc(-c2ccc(N3CCOCC3)c([N+](=O)[O-])c2)c2ccccc2c1=O)N1CCCCC1,-2,29,-1,15*,2,60*,0
COC(=O)CNC(=O)CN1c2cccc3cccc(c23)S1(=O)=O,3,-4,4,13*,1,0,0
OC[C@H]1O[C@H](O)C[C@@H](O)[C@@H]1O,.,.,.,.,4,.,.
O=C(CCN1C(=O)/C(=C/c2ccc3c(c2)OCO3)SC1=S)Nc1ccc(C(=O)O)cc1,-2,-40,-1,-7,12,.,.
COc1ccc(C(=O)N/N=C/c2cc3ccccc3[nH]c2=O)cc1,-3,-9,-4,.,-2,60*,0
O=C(CSc1nc(C2CC2)nc2ccccc12)Nc1ccccc1,2,6,0,-9,6,.,.
